CHRM4 PAM = human M4 muscarinic receptor positive allosteric modulators, primary screen, CHO-K1 cells, Fluo-8 calcium fluorescence | Muscarinic acetylcholine receptor M4 (Homo sapiens), P08173 | CHO-K1 hM4/Gqi5, ACh EC20; 0% = ACh EC20, 100% = maximal ACh | activation, % at 3 µM | 0.4% of 360,000 active | AID 624126, 2012;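 active = activation above its plate's cutoff, the mean activation of sample wells plus 3 SD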
Target sequence (P08173 whole entry, looked up): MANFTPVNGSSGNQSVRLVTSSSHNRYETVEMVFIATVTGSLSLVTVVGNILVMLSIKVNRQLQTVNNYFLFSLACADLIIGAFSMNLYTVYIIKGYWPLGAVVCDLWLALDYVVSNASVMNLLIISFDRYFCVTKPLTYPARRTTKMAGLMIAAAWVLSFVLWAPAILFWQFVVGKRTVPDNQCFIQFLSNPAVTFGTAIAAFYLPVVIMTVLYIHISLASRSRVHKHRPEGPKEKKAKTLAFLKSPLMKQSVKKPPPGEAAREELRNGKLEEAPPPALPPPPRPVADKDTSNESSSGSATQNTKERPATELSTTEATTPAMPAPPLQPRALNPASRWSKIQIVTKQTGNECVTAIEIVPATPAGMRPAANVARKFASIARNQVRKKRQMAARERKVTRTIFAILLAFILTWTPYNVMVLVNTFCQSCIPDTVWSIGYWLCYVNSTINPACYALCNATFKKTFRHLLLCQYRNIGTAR
M5 PAM = human M5 muscarinic receptor positive allosteric modulators, primary screen, CHO-K1 cells, Fluo-8 calcium fluorescence | Muscarinic acetylcholine receptor M5 (Homo sapiens), P08912 | CHO-K1 hM5, ACh EC20 PAM; 0% = ACh EC20, 100% = ACh EC100 | AID 624038, 2012 | 0.3% of 360,000 active | activation, % at 3 µM;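 active = activation above the run cutoff, the mean activation of all test compounds plus 3 SD, cut at about 18% in these data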
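System: CHO-K1 cell line with stable human muscarinic M5 receptor expression | Also added: EC20 acetylcholine as agonist stimulus | Compound: One concentration, 3 µM final (nominal) | Timing: Fluo-8 loading 80 min at 37 °C plus 30 min room temperature | Measured by: Fluo-8 calcium dye fluorescence, kinetic read | Read-out basis: % activation, ACh-normalized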
M5 antag = human M5 muscarinic receptor antagonists, primary screen, CHO cells, Fluo-8 calcium fluorescence. inhibition, % at 3 µM. AID 624040, 2012. CHO-hM5 cells, ACh EC80. 0.59% of 360,000 active. Muscarinic acetylcholine receptor M5 (Homo sapiens), P08912;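 active = inhibition above a per-plate cutoff, the mean of that plate's test compounds plus 3 SD, cut at about 27% in these data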;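 note: 0% = acetylcholine EC80 with DMSO and 100% = DMSO without agonist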
CHRM4 antagonist = human M4 muscarinic receptor antagonists, primary screen, CHO cells, Fluo-8 calcium fluorescence; 0.73% of 360,000 active; inhibition, % at 3 µM; CHO-hM4 cells, ACh EC80; AID 624125, 2012; Muscarinic acetylcholine receptor M4 (Homo sapiens), P08173;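 active = inhibition above its plate's cutoff, the mean inhibition of sample wells plus 3 SD, cut at about 27% in these data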;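 note: 0% = acetylcholine EC80 with DMSO and 100% = DMSO without agonist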
M4 ag = human M4 muscarinic receptor agonists, primary screen, CHO-K1 cells, Fluo-8 calcium fluorescence; Muscarinic acetylcholine receptor M4 (Homo sapiens), P08173; CHO-K1 hM4/Gqi5; vehicle 0%, full acetylcholine response 100%; activation, % at 3 µM; 0.14% of 360,000 active;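 active = activation above the run mean over all test wells plus 3 SD, cut at about 32% in these data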;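 note: peak over basal fluorescence ratio per well then scaled between controls; 0% = DMSO wells and 100% = acetylcholine at EC100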
CHRM5 agonist = human M5 muscarinic receptor agonists, primary screen, CHO-K1 cells, Fluo-8 calcium fluorescence. 0.19% of 360,000 active. Muscarinic acetylcholine receptor M5 (Homo sapiens), P08912. activation, % at 3 µM. CHO-K1 hM5 cells; 0% DMSO wells, 100% maximal acetylcholine response;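 active = activation above the run's mean over test compounds plus 3 SD, cut at about 23% in these data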;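 note: signal is peak over basal fluorescence ratio across the kinetic read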
The depositor's hits bear a star. Shown are actives, neighbours in structure and some others; about 1.8% of the full set was active somewhere.

Screening CS/C(=N/S(=O)(=O)c1ccc(C)cc1)c1ccccc1 returned CHRM4 PAM 24.0*, M5 PAM 8.8, M5 antag -3.0, CHRM4 antagonist -6.6, M4 ag 1.7 and CHRM5 agonist 0.9.
Screening COc1ccc(-c2ccc(N)cn2)cn1 returned CHRM4 PAM 1.7, M5 PAM 5.3, M5 antag 10.5, CHRM4 antagonist -1.7, M4 ag 1.4 and CHRM5 agonist 2.0.
For Cc1ccc(C(C)C)c(OCC(=O)NC2CCN(C)CC2)c1 the results were CHRM4 PAM 9.3, M5 PAM 5.0, M5 antag -14.8, CHRM4 antagonist -3.0, M4 ag 0.2 and CHRM5 agonist -8.4.
`CCn1c(=O)c(=O)[nH]c2cc(C(=O)NC3CC3)ccc21` gave CHRM4 PAM 20.4, M5 PAM -0.8, M5 antag 3.2, CHRM4 antagonist 4.1, M4 ag 1.7 and CHRM5 agonist 1.5.
CC(=O)Nc1ccc(C(=O)NC2CCSc3ccccc32)cc1 (centres undefined) was read as CHRM4 PAM 2.0, M5 PAM -5.1, M5 antag 0.5, CHRM4 antagonist 1.1, M4 ag 1.5 and CHRM5 agonist -5.5.
For CC(=O)n1cc([C@H]2C=C(C(N)=O)O[C@@H](OCc3ccc(CO)cc3)C2)c2ccccc21 the results were CHRM4 PAM -7.5, M5 PAM -27.8, M5 antag 12.7, CHRM4 antagonist 16.1, M4 ag 34.2* and CHRM5 agonist 28.9*.
`COc1cc(O)oc1C=Nc1ccc(Cl)cc1` gave CHRM4 PAM 17.4*, M5 PAM -4.2, M5 antag 0.5, CHRM4 antagonist -17.1, M4 ag 1.0 and CHRM5 agonist -2.6.
Screening CCCCCCCCN1C(=O)[C@H](CC(=O)NCc2cccc3ccccc23)C[C@@]2(C(=O)OCC)CCCC=C12 returned CHRM4 PAM 7.7, M5 PAM 2.7, M5 antag -9.0, CHRM4 antagonist -9.6, M4 ag -1.1 and CHRM5 agonist -0.4.
`Cc1ccccc1S(=O)(=O)N1C[C@H]2[C@H]3C(=O)N(c4ccccc4)C(=O)[C@H]3CC(=O)[C@H]2[C@@H]1c1ccc(Cl)cc1` gave CHRM4 PAM 6.1, M5 PAM 8.9, M5 antag -8.1, CHRM4 antagonist -14.6, M4 ag 1.9 and CHRM5 agonist 3.4.
CC(=O)N1c2ccccc2Oc2cc3ccccc3cc21 was read as CHRM4 PAM -0.8, M5 PAM -5.8, M5 antag 1.7, CHRM4 antagonist 1.8, M4 ag -1.3 and CHRM5 agonist -6.3.
For CCN(CC)c1ccc2nc3ccc(N)cc3[n+](-c3ccccc3)c2c1 the results were CHRM4 PAM -2.3, M5 PAM 4.4, M5 antag 4.3, CHRM4 antagonist 6.0, M4 ag 2.9 and CHRM5 agonist -6.3.
O=C(COc1ccc([N+](=O)[O-])cc1Cl)N1CCc2ccccc21 was read as CHRM4 PAM 2.8, M5 PAM 1.3, M5 antag 0.9, CHRM4 antagonist 3.5, M4 ag 2.0 and CHRM5 agonist -4.0.
Screening CC(C)[C@H](NC(=O)c1c(F)cccc1F)C(=O)Nc1cccc(Br)c1 returned CHRM4 PAM -2.6, M5 PAM -4.9, M5 antag 15.0, CHRM4 antagonist 8.5, M4 ag 2.1 and CHRM5 agonist -2.7.
Cc1cc(NC(=O)CSc2nnc(COc3cccc(C)c3C)n2Cc2ccco2)no1 was read as CHRM4 PAM 28.8*, M5 PAM 3.8, M5 antag -5.3, CHRM4 antagonist -6.6, M4 ag 0.9 and CHRM5 agonist 1.7.
For CC(C(=O)NCC1(c2ccccc2)CCCC1)N1CCCC1 (centres undefined) the results were CHRM4 PAM -38.9, M5 PAM -12.2, M5 antag 12.3, CHRM4 antagonist 42.8*, M4 ag 1.6 and CHRM5 agonist -6.7.
For CC(=O)Nc1ccc(NC2=C/C(=N/S(=O)(=O)c3cccs3)c3ccccc3C2=O)cc1 the results were CHRM4 PAM -8.5, M5 PAM -5.0, M5 antag 28.0*, CHRM4 antagonist 11.3, M4 ag 15.0 and CHRM5 agonist 2.7.
`CCn1cc(C(=O)N(C)c2cc(C)ccc2OC)c2cc(OC)c(OC)cc2c1=O` gave CHRM4 PAM 1.6, M5 PAM -0.1, M5 antag 5.8, CHRM4 antagonist -10.2, M4 ag 2.6 and CHRM5 agonist -1.6.
For O=C(CN1CCN(c2ccccc2F)CC1)c1c[nH]c2ccccc12 the results were CHRM4 PAM 3.3, M5 PAM 20.5*, M5 antag -4.6, CHRM4 antagonist -10.3, M4 ag 3.7 and CHRM5 agonist -2.3.
`CCNc1nnc(CCn2nc(C)c(Br)c2C)s1` gave CHRM4 PAM 11.1, M5 PAM 24.2*, M5 antag -16.8, CHRM4 antagonist 2.2, M4 ag 2.5 and CHRM5 agonist -1.0.
For COc1cc(/C=N/NC(=O)COc2ccc([N+](=O)[O-])cc2)ccc1OCC(=O)N1CCOCC1 the results were CHRM4 PAM -3.1, M5 PAM 1.9, M5 antag -6.8, CHRM4 antagonist -15.0, M4 ag -0.1 and CHRM5 agonist 0.4.
Screening CCn1c(=O)c(=O)[nH]c2cc(C(=O)Nc3ccc(S(=O)(=O)N4CCCC4)cc3)ccc21 returned CHRM4 PAM 30.6*, M5 PAM -4.0, M5 antag -1.0, CHRM4 antagonist 10.2, M4 ag 0.4 and CHRM5 agonist 3.2.
Screening Cc1ccc(CONC(=O)c2cccc([N+](=O)[O-])c2)cc1 returned CHRM4 PAM 0.5, M5 PAM 4.5, M5 antag -0.2, CHRM4 antagonist 1.9, M4 ag 0.2 and CHRM5 agonist 0.8.
`CC(C)C[C@@H](CN)NC(=O)c1nc[nH]c1C(=O)N[C@@H](CC(=O)O)C(=O)CNC[C@H](C)NC(=O)c1nc[nH]c1C(=O)N[C@@H](CC(=O)O)C(=O)O` gave CHRM4 PAM 1.4, M5 PAM -6.5, M5 antag 9.2, CHRM4 antagonist 0.5, M4 ag 0.4 and CHRM5 agonist 0.1.
Screening COC(=O)CC(NC(=S)NC(=O)c1ccccc1)c1ccc(Br)cc1 (centres undefined) returned CHRM4 PAM 5.2, M5 PAM -6.4, M5 antag 9.7, CHRM4 antagonist -14.1, M4 ag 1.4 and CHRM5 agonist 2.2.
